From paper PMC5551971 (ACS chemical biology, 2017)
pIC50: −log10 of the molar value. “Also recorded” adds a separate entry of the source.

How the values were obtained:
SRC = SRC (Homo sapiens, UniProt P12931); test: In vitro kinase assay panel; format: biochemical; details: 100 nM or 1000 nM AZD1775
PLK1 [1] = target: T1, PLK1 (Homo sapiens, UniProt P53350); test: i-AZD1775 affinity pulldown with AZD1775 competition, PLK1 immunoblot; format: binding; details: H322 whole cell lysates, 20 μM free AZD1775
H322 cells [2] = test: Immunoblot analysis of PARP1 and caspase 3 cleavage; format: cell-based
H322 cells [3] = test: Immunoblot analysis of γH2AX; format: cell-based; details: 4 h; for induction of DNA damage (γH2AX): parental H322 and cWEE1 control cells, AZD1775 1 μM or cisplatin 17 μM
Procedure, shortened: (§1)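 H322 cells and H322-derived CRISPR-Cas9 clones were used: WEE1 knockouts made by targeting the exon 1/intron 1 splice site, plus a control clone with WEE1 intact. Cells were exposed for 4 h to 1 μM test compound or to cisplatin (14 μM in the H322/H1648 comparison; 17 μM in the parental/clone comparison). γH2AX and total H2AX were detected by immunoblot, tracking the ~16 kDa and mono-ubiquitinated ~25 kDa γH2AX bands.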

[4] = system: cWEE1-KO[18] and cWEE1-KO[19] H322 WEE1 knockout clones; test: CellTiterGlo viability of H322 WEE1 CRISPR-Cas9 knockout clones; format: cell-based; details: 72 h
[5] = system: cWEE1-KO[18] and cWEE1-KO[19] H322 WEE1 knockout clones; test: Immunoblot analysis of γH2AX in WEE1 CRISPR-Cas9 knockout clones; format: cell-based; details: 4 h, 1 μM AZD1775
Procedure, shortened: as §1

PLK1 [6] = target: T1, PLK1; test: In vitro kinase assay panel; format: biochemical; details: 100 nM or 1000 nM AZD1775
PLK1 [7] = target: T1, PLK1; test: In vitro kinase assay; format: biochemical
LYN = LYN (Homo sapiens, UniProt P07948); test: In vitro kinase assay panel; format: biochemical; details: 100 nM or 1000 nM AZD1775
[8] = system: H322, A427, H1155 and H1648 NSCLC cells; test: Cell viability of NSCLC cell lines, 72 h treatment; format: cell-based; details: several NSCLC cell lines, single agent

T1 sequence (P53350 whole entry): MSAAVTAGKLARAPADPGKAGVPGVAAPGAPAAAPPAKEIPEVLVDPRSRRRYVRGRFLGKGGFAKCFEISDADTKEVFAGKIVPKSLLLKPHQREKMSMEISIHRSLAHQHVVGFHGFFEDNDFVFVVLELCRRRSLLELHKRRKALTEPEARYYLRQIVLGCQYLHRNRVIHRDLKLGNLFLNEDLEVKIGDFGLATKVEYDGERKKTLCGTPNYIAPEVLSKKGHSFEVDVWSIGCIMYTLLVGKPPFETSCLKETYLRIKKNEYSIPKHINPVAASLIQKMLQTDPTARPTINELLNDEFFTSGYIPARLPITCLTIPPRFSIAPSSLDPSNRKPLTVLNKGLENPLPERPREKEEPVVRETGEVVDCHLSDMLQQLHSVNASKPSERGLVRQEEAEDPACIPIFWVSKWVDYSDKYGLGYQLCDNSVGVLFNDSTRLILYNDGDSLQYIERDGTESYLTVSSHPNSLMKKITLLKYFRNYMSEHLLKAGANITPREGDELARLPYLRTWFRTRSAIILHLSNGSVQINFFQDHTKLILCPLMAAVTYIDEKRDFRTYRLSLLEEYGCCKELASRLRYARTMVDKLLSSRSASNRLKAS
Sequence of LYN (P07948 whole entry): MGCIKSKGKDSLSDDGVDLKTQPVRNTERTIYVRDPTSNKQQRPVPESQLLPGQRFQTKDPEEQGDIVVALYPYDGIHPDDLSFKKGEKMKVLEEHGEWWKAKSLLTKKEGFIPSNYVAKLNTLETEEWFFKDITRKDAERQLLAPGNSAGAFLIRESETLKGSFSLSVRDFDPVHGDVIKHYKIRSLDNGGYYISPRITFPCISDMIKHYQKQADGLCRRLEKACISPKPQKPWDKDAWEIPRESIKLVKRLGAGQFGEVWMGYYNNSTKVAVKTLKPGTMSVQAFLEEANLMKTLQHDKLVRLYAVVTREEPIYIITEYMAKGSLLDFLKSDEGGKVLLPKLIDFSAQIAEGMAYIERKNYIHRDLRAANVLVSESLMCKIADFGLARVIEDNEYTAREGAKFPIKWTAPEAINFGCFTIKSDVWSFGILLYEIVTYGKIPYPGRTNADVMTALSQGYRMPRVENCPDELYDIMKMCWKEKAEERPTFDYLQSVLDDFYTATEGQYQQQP
Sequence of SRC (P12931 whole entry): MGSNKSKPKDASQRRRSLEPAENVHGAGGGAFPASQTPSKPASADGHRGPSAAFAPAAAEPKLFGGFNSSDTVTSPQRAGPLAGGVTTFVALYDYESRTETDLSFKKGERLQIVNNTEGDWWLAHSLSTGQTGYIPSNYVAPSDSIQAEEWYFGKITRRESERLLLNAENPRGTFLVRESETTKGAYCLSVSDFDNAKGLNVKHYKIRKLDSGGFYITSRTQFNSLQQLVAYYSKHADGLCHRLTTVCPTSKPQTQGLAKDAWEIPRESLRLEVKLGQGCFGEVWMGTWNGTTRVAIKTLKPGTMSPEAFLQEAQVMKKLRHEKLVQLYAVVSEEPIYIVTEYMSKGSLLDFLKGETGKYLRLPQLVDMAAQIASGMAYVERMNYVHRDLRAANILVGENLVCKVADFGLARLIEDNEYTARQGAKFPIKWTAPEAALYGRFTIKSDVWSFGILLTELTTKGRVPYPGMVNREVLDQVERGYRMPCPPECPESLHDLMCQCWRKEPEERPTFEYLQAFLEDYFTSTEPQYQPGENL

SRC inhibition (SRC)	PLK1 enrichment in i-AZD1775 pulldown on competition with AZD1775 (PLK1 [1])	PLK1 inhibition (PLK1 [6])	pIC50 (PLK1 [7])	LYN inhibition (LYN)	Structure (SMILES)	PARP1 and caspase-3 cleavage (apoptosis induction) (H322 cells [2]; H322 versus H1648 cells, 48 h)	phosphorylation of Serine 139 in histone H2AX (γH2AX) (H322 cells [3]; H322 cells, 1 μM AZD1775)	induction of DNA damage (γH2AX) (H322 cells [3])	sensitivity of WEE1-reconstituted clone cWEE1-KO[18](RC9) [4]	γH2AX in WEE1 knockout clones [5]	inhibition of viability, potency [8]	apoptosis by PARP1 and caspase 3 cleavage (H322 cells [2]; H322 cells, 0.03 μM BI-2536 compared with 1 μM AZD1775)
potent AZD1775 targets	completely abrogated its enrichment	potent AZD1775 targets	7.47 to 7.66	potent AZD1775 targets	C=CCn1c(=O)c2cnc(Nc3ccc(N4CCN(C)CC4)cc3)nc2n1-c1cccc(C(C)(C)O)n1 [AZD1775]	markedly more pronounced in H322 cells than in H1648	potently increased	can induce DNA damage	completely reversed the sensitizing effect	further increased γH2AX	sub- to low micromolar potency	–
–	–	–	–	–	CC[C@@H]1C(=O)N(C)c2cnc(Nc3ccc(C(=O)NC4CCN(C)CC4)cc3OC)nc2N1C1CCCC1 [BI-2536]	–	–	–	–	–	–	strongly induced apoptosis; also recorded: higher degree of apoptosis than 1 μM AZD1775
–	–	–	–	–	N.N.[Cl][Pt][Cl] [cisplatin]	–	–	can induce DNA damage	–	–	–	–
